Measured values from ChEMBL document CHEMBL3108700, “Designing anti-inflammatory drugs from parasitic worms: a synthetic small molecule analogue of the Acanthocheilonema viteae product ES-62 prevents development of collagen-induced arthritis” (J Med Chem, 2013).
Active and inactive are the calls of the source. Unless noted, the rule behind the calls is not given here.

Experiments:
Mus musculus = assay: Antiinflammatory activity in DBA/1 mouse collagen-induced arthritis model assessed as reduction in number of PMA/ionomycin-stimulated total DLN cells expressing IFNgamma at 50 ug/kg, sc administered 2 days prior to collagen challenge continued till day 21 post collagen challenge by flow cytometric analysis relative to control; assay type: functional, organism-based
Summary of the method: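 CIA mice given test agent (1 μg/dose) or PBS subcutaneously on days −2, 0 and 21. Draining lymph node cells (10^6/mL) in complete RPMI were stimulated ± 50 ng/mL PMA plus 500 ng/mL ionomycin, with 10 μg/mL brefeldin A for 5 h at 37 °C. Cells were surface-stained for CD4, CD8 and γδ, fixed and permeabilized, then stained for intracellular IFNγ and IL-17A. Gating used isotype controls. Cell numbers per individual mouse; naive n = 7, treated groups n = 13.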

[1] = target: T1, Toll-like receptor 4 (Mus musculus) (UniProt Q9QUK6); assay: Inhibition of TLR4 in BALB/c mouse BMDM assessed as downregulation of LPS-stimulated IL-12p40 level at 5 ug/ml preincubated for 18 hrs followed by LPS challenge measured after 24 hrs by ELISA relative to control
T1 sequence (whole entry): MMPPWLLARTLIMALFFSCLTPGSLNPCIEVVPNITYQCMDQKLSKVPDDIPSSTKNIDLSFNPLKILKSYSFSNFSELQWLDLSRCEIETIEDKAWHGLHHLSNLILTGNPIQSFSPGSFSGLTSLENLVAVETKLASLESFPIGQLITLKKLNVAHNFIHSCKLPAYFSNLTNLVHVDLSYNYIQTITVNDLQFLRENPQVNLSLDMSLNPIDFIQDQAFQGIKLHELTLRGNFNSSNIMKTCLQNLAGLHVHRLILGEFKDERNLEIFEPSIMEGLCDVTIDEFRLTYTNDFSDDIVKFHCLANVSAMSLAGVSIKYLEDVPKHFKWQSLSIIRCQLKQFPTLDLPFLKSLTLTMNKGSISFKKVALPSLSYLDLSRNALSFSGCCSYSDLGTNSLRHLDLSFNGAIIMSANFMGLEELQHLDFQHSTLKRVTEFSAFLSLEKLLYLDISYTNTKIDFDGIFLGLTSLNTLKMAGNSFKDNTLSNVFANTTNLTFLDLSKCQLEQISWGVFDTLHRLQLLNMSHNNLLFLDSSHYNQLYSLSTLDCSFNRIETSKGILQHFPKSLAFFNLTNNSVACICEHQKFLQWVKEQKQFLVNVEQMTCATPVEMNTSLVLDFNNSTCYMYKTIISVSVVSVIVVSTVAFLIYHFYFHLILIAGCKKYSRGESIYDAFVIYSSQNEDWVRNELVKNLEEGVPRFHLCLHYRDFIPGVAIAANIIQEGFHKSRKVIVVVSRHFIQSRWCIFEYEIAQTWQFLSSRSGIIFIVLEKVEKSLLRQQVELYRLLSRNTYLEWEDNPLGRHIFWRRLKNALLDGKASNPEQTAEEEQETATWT
Summary of the method: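 BALB/c male bone marrow macrophages were differentiated 7 days with L929 supernatant (≥99% CD11b+/F4/80+). Cells were plated at 2 × 10^5/well in triplicate, rested overnight, and given compounds at 5 μg/mL for 18 h. They were then stimulated with 100 ng/mL S. minnesota LPS, 10 ng/mL Pam3CSK4 (BLP) or 0.01 μM CpG for 24 h. Supernatant IL-12p40 and IL-6 were measured by ELISA (sensitivity 16 pg/mL).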

CN(C)CCS(=O)(=O)Cc1ccc(Br)cc1
Activity (Mus musculus): Active
inhibition [1]: Active
